Source: PubChem
Only some compounds are listed: those with a hit (about 1.8% of all), similar ones and a draw of the others.
CASP6 VEID inh: inhibitors of human caspase-6; inhibition, % at 12.5 µM; purified caspase-6, Z-VEID-R110 cleavage fluorescence; AID 686996; actives 0.53% (n = 350,000); P55212;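 active = mean inhibition across replicates at least about 35%, with every replicate also reaching that limit, limit read from the data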;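 note: 0% = median of neutral control wells and 100% = no fluorescence left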
Target sequence (P55212 24-179 limits assumed): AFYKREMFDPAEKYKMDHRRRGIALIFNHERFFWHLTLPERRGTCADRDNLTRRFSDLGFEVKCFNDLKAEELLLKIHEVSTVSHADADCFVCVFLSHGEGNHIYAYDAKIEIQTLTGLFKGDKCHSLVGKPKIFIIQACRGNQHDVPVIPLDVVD
Target sequence (P55212 194-293 limits assumed): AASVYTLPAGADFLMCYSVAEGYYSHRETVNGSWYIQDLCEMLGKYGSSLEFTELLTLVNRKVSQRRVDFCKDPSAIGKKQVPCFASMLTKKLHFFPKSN
LEDGF integ inh: blocks HIV-1 LEDGF/p75-dependent DNA integration | AID 743269 | actives 0.64% (n = 370,000) | TR-FRET IN-LEDGF/p75 DNA integration, Eu/Cy5 | inhibition, % at 3.7 µM;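 active = inhibition above the screen-wide mean plus 3 SD, cut at about 13% in these data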;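 note: signal is the Cy5 over europium emission ratio at 671 and 618 nm; 0% = plate median of compound wells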
MBD2 inh: blocks human MBD2 binding to methylated DNA. TR-FRET, MBD2 binding to methylated oligonucleotide. Q9UBB5. actives 0.31% (n = 370,000). inhibition, % at 4.4 µM; in the data active = inhibition above about 13%
UHRF1 binding: blocks human UHRF1 binding to methylated DNA | UHRF1 binding to methylated oligo, TR-FRET | inhibition, % at 4.4 µM | actives 0.75% (n = 370,000); in the data active = inhibition above about 21%;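 note: UHRF1 SRA domain binding a hemimethylated CpG hairpin DNA probe; 0% = median of test compound wells and 100% = reference inhibitor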
NSD2 HMT inh: inhibitors of human histone methyltransferase NSD2. NSD2 peptide methylation, AlphaScreen, 120 min. inhibition, % at 12.5 µM. actives 0.54% (n = 310,000). AID 743445; in the data active = inhibition above about 50%
TDP2 absorb: TDP2 (human) inhibition, absorbance primary screen; actives 0.34% (n = 370,000); recombinant TDP2, T5PNP hydrolysis, p-nitrophenol absorbance 415 nm; inhibition, % at 12.8 µM; O95551;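 active = inhibition above the mean of all tested compounds plus 3 SD, set per campaign, cut at about 25% in these data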;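 note: 0% = DMSO with enzyme and 100% = buffer with substrate but no TDP2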
Target sequence (O95551 whole entry, looked up): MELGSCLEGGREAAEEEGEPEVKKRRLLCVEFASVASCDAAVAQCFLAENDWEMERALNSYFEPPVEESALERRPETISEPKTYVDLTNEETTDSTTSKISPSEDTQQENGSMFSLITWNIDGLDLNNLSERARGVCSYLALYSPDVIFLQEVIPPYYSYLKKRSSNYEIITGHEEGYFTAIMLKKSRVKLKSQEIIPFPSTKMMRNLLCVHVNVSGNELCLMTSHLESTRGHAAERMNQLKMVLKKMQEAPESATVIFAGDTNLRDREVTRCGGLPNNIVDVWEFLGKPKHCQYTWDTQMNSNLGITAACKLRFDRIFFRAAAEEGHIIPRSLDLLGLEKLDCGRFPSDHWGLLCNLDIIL
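Incubation: 2 h at 37 °C; Test system: recombinant human TDP2; Quantity: enzyme 120 nM; Read-out basis: percent inhibition; Medium: 50 mM Tris-HCl pH 7.5 with Mg2+, KCl, DTT, BSA; Repeats: single replicate; Compound: 12.8 µM single point, 1% DMSO; Signal: epi absorbance; Reagent: 5 mM T5PNP chromogenic substrate; Benchmarks: no-enzyme high, DMSO-plus-enzyme low.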
IN multimer act: HIV-1 integrase multimerization activation, counter-screen; shares compounds with LEDGF integ inh; TR-FRET HIV-1 integrase multimerization, biochemical; activation, % at 7.7 µM; actives 17% (n = 2,000); in the data active = activation above about 8.9%
TR-FRET interf: TR-FRET optical interference, LEDGF/p75 integration counter-screen | 2,000 tested, under 10 active | TR-FRET optical interference counterscreen, HIV-1 IN multimerization | shares compounds with LEDGF integ inh | inhibition, % at 7.7 µM | AID 1053135;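 active = inhibition above the mean over all tested compounds plus 3 SD, which no compound reached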;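 note: 0% = integrase with antibodies and DMSO and 100% = antibodies without integrase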
LEDGF integ conf: LEDGF/p75-dependent HIV-1 integration inhibition, confirmation | inhibition, % at 3.7 µM | actives 36% (n = 2,000) | TR-FRET LEDGF/p75-dependent HIV-1 integration, biochemical | shares compounds with LEDGF integ inh; in the data active = inhibition above about 14%
An asterisk follows results filed as active.

Results for COc1ccc(CC(Cc2ccc(OC)c(OC)c2)NC=O)cc1OC ?
LEDGF integ inh: 16*; MBD2 inh: 0; UHRF1 binding: -1; NSD2 HMT inh: -1; TDP2 absorb: -4; IN multimer act: -2; TR-FRET interf: 11; LEDGF integ conf: -4

What do the screens show for `CC1CCN(C(=O)c2[nH]cnc2C(=O)NC2CCN(C(=O)OC(C)(C)C)CC2)CC1`?
CASP6 VEID inh: -2; LEDGF integ inh: 17*; MBD2 inh: 4; UHRF1 binding: 2; TDP2 absorb: 2; IN multimer act: -1; TR-FRET interf: 5; LEDGF integ conf: -1

How did c1cc(CNc2ccc(N3CCOCC3)cc2)ccn1 do in these assays?
LEDGF integ inh: 16*; MBD2 inh: 1; UHRF1 binding: -5; NSD2 HMT inh: 3; TDP2 absorb: 22; IN multimer act: 6; TR-FRET interf: -23; LEDGF integ conf: -9

What do the screens show for `Cc1cc(C)cc(NS(=O)(=O)c2cc3[nH]c(=O)c(=O)[nH]c3cc2C)c1`?
CASP6 VEID inh: 5; LEDGF integ inh: -5; MBD2 inh: -1; UHRF1 binding: 0; TDP2 absorb: -3

What do the screens show for `O=C(O)c1cccc(S(=O)(=O)NCc2cccs2)c1`?
LEDGF integ inh: -1; MBD2 inh: -4; UHRF1 binding: -1; NSD2 HMT inh: 0; TDP2 absorb: 9

What do the screens show for `Cc1ccc(C)c(OCCC(=O)OCC(=O)c2c(N)n(C)c(=O)n(C)c2=O)c1`?
CASP6 VEID inh: 3; LEDGF integ inh: 24*; MBD2 inh: -1; UHRF1 binding: 2; NSD2 HMT inh: -1; TDP2 absorb: -3; IN multimer act: -1; TR-FRET interf: 4; LEDGF integ conf: -2

How did O=C(Nc1ccc(N2CCN(c3ccc(O)cc3)CC2)cc1)Oc1ccccc1 do in these assays?
CASP6 VEID inh: -2; LEDGF integ inh: 3; MBD2 inh: 5; UHRF1 binding: -2; NSD2 HMT inh: -1; TDP2 absorb: -1

How did O=c1[nH]c(=S)[nH]c2nc(-c3ccccc3)cnc12 do in these assays?
CASP6 VEID inh: -3; LEDGF integ inh: 0; MBD2 inh: -1; UHRF1 binding: 6; NSD2 HMT inh: 0; TDP2 absorb: -11

Results for CN(C)C(=S)Nc1nc2ccccc2s1 ?
CASP6 VEID inh: 1; LEDGF integ inh: 17*; MBD2 inh: -2; UHRF1 binding: -2; NSD2 HMT inh: -1; TDP2 absorb: 12; IN multimer act: 1; TR-FRET interf: -6; LEDGF integ conf: 9

Results for c1ccc(-c2noc(CN3CCN(C(c4ccccc4)c4ccccc4)CC3)n2)cc1 ?
LEDGF integ inh: 15*; MBD2 inh: -1; UHRF1 binding: 0; NSD2 HMT inh: 1; TDP2 absorb: 12; IN multimer act: 0; TR-FRET interf: -2; LEDGF integ conf: -1

How did O=C(COC(=O)c1ccc2c(=O)n3c(nc2c1)CCC3)NC1CCS(=O)(=O)C1 (stereo not drawn) do in these assays?
LEDGF integ inh: 2; MBD2 inh: -1; UHRF1 binding: 0; NSD2 HMT inh: -2; TDP2 absorb: 5

How did O=C(CCN1CCCCC1)NNC(=O)C12CC3CC(CC(C3)C1)C2 do in these assays?
CASP6 VEID inh: -2; LEDGF integ inh: 89*; MBD2 inh: -3; UHRF1 binding: -2; TDP2 absorb: 4; IN multimer act: 1; TR-FRET interf: -3; LEDGF integ conf: 6

What do the screens show for `COc1ccccc1C(=O)NC(CCSC)C(=O)NCC(c1ccco1)N(C)C` (stereo not drawn)?
LEDGF integ inh: -8; MBD2 inh: 4; UHRF1 binding: 2; TDP2 absorb: -7

How did O=C(/C=C/c1ccco1)Oc1cccc2cccnc12 do in these assays?
CASP6 VEID inh: 13; LEDGF integ inh: 14*; MBD2 inh: -6; UHRF1 binding: 3; NSD2 HMT inh: -1; TDP2 absorb: -10; IN multimer act: 0; TR-FRET interf: 0; LEDGF integ conf: -12

How did O=C(Nc1nc(-c2ccco2)c(-c2ccco2)s1)C1CCC1 do in these assays?
CASP6 VEID inh: 14; LEDGF integ inh: 17*; MBD2 inh: 4; UHRF1 binding: 7; NSD2 HMT inh: -1; TDP2 absorb: 7; IN multimer act: 2; TR-FRET interf: -9; LEDGF integ conf: 21*

Results for O=C(C[C@@H]1CC[C@@H]2[C@H](COC[C@@H](O)CN2C(=O)Nc2ccc(C(F)(F)F)cc2)O1)NCCc1ccncc1 ?
CASP6 VEID inh: -3

Results for O=C(COc1cccnc1[N+](=O)[O-])Nc1ccc(F)cc1 ?
CASP6 VEID inh: 0; LEDGF integ inh: -1; MBD2 inh: 0; UHRF1 binding: -2; NSD2 HMT inh: 0; TDP2 absorb: 6

How did COc1ccc(S(=O)(=O)Nc2cccc3c2O[C@H](CN(C)S(=O)(=O)c2ccc(OC)cc2)[C@@H](C)CN([C@@H](C)CO)C3=O)cc1 do in these assays?
CASP6 VEID inh: 2

How did O=C1CN(S(=O)(=O)Cc2ccccc2)C[C@@H]2[C@H](c3ccc(C#CC4CC4)cc3)[C@@H](CO)N12 do in these assays?
CASP6 VEID inh: -2

What do the screens show for `COc1ccc(NC(=O)c2ccc(-n3cccn3)nc2)c(OC)c1`?
LEDGF integ inh: 1; MBD2 inh: -5; UHRF1 binding: 0; NSD2 HMT inh: -3; TDP2 absorb: 4

Results for CCCCCc1c(O)nc(SCC(=O)NCC2CCCO2)[nH]c1=O (stereo not drawn) ?
LEDGF integ inh: 34*; MBD2 inh: -1; UHRF1 binding: -1; NSD2 HMT inh: -1; TDP2 absorb: 4; IN multimer act: 1; TR-FRET interf: -5; LEDGF integ conf: 4

What do the screens show for `CC1Cn2c(CCc3ccccc3)nnc2S1` (stereo not drawn)?
LEDGF integ inh: 23*; MBD2 inh: 3; UHRF1 binding: 1; TDP2 absorb: 4; IN multimer act: 0; TR-FRET interf: -1; LEDGF integ conf: -6

How did C[C@@H]1CN([C@H](C)CO)C(=O)c2cccc(NC(=O)Nc3ccc4c(c3)OCO4)c2O[C@H]1CN(C)C(=O)Nc1cccc2ccccc12 do in these assays?
CASP6 VEID inh: -1

Results for O=C(CCSc1ccccc1)Nc1nnc(-c2ccccc2)o1 ?
CASP6 VEID inh: -1; LEDGF integ inh: 16*; MBD2 inh: 2; UHRF1 binding: -1; TDP2 absorb: -8; IN multimer act: -3; TR-FRET interf: 16; LEDGF integ conf: 2
